One data set deals with MDA-MB-231. As to the kind of experiment: Inhibition of colony formation in human MDA-MB-231 cells at 1 to 5 uM measured after 10 days by crystal violet staining based clonogenic assay. Particulars: dose 1-5 µM, time 10.0 day. Type of data set: functional, cell-based. The method in brief: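 Clonogenic assay over 10 days; cells treated with DMSO vehicle or compound at indicated concentrations, plates scanned and colonies quantified from three independent experiments.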

A further data set concerns the target mTORC1 (Homo sapiens) (UniProt P42345+Q8N122+Q9BVC4). As to the kind of experiment: Inhibition of mTORC1 in human LNCaP C4-2B cells assessed as inhibition of phosphorylation of rpS6 at Ser240/244 at 5 uM incubated for 2 hrs by Western blot analysis. It counts as cell-based. The method in brief: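 C4-2B prostate cancer cells treated with inhibitor; lysates probed by Western blot for p-eIF4E, p-S6K (Thr389), p-rpS6 (Ser240/244) and p-AKT (Ser473).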

In data set [1] the test system is A549. As to the kind of experiment: Antiproliferative activity against human A549 cells assessed as reduction in cell viability at 5 uM incubated upto 6 days by trypan blue assay. It counts as functional, cell-based. Particulars: time <= 6.0 day. In outline: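 A549 or MDA-MB-231 cells cultured with 5 μM compound for up to 6 days; cell number counted over time; p-eIF4E followed by immunoblot up to 96 h.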

Data set [2] relates to A549. As to the kind of experiment: Induction of cell cycle arrest in human A549 cells assessed as accumulation of cells at G2/M phase at 5 uM incubated for 8 hrs by propidium iodide staining based flow cytometry (Rvb=6.5%). Type of data set: functional. In general terms: A flow cytometer gives signals particle by particle.
Data set [3] in a line: Tmax in mouse at 25 mg/kg, iv and measured upto 24 hrs. Particulars: in vivo. Type of data set: ADME, organism-based.
Data set [4] can be described thus: Half life in mouse at 25 mg/kg, iv and measured upto 24 hrs. Type of data set: ADME, organism-based. Particulars: in vivo.
The subject of data set [5] is MAP kinase-interacting kinase MNK1/2 (Homo sapiens). Nature of the data set: Inhibition of MNK in human U-937 cells assessed as inhibition of eIF4E phosphorylation at 10 uM incubated for 2 hrs by Western blot analysis. In general terms: In western blotting, separated proteins are transferred to a membrane and probed.
Data set [6] has the same test system. As to the kind of experiment: Inhibition of MNK in human NCI-H1299 cells assessed as inhibition of eIF4E phosphorylation at 3 uM incubated for 2 hrs by Western blot analysis.
In the next data set the test system is MV4-11. Nature of the data set: Induction of cell cycle arrest in human MV4-11 cells assessed as decrease in cyclin D3 level at 3 uM incubated for 24 hrs by Western blot analysis.

Activity calls are given as the source filed them. The calls are words filed in the database; no cut-off is given here.

Sequence of mTORC1 (Homo sapiens) (Q8N122 whole entry, looked up, other chains not shown): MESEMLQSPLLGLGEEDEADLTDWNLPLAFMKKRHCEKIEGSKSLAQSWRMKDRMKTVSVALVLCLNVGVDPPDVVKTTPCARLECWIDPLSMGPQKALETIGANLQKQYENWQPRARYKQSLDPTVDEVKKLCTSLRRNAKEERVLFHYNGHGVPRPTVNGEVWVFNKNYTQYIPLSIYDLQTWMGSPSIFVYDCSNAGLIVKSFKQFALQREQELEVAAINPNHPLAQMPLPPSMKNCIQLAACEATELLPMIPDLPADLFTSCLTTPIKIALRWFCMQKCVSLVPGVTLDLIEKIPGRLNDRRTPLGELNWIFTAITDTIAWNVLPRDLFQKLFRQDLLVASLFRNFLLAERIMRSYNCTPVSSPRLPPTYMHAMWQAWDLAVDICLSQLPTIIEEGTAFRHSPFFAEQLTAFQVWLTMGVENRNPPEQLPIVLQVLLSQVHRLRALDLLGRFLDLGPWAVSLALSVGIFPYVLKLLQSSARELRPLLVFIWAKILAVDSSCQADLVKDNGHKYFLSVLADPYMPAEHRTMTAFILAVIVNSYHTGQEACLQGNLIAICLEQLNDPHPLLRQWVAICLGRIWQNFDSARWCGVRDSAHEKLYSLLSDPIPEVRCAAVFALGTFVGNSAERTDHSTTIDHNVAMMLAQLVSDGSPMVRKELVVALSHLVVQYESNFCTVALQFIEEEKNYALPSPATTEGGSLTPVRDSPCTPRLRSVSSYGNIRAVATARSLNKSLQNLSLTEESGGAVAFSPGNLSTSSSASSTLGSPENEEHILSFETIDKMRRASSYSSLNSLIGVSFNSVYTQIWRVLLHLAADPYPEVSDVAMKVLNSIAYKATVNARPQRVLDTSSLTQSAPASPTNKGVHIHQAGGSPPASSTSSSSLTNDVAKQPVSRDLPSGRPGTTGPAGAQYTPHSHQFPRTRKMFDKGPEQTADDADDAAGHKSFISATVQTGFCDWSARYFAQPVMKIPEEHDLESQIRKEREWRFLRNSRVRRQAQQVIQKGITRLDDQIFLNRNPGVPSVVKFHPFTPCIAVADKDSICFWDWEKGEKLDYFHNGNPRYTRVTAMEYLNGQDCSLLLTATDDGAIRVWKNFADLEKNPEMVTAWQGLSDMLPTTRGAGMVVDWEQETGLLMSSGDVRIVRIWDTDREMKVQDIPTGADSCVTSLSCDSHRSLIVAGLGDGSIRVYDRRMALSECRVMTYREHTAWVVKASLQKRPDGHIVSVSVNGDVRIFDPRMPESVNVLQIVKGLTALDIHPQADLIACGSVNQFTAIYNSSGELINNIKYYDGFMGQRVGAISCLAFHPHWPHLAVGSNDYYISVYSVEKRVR
Sequence of mTORC1 (Homo sapiens) (Q9BVC4 whole entry, looked up, other chains not shown): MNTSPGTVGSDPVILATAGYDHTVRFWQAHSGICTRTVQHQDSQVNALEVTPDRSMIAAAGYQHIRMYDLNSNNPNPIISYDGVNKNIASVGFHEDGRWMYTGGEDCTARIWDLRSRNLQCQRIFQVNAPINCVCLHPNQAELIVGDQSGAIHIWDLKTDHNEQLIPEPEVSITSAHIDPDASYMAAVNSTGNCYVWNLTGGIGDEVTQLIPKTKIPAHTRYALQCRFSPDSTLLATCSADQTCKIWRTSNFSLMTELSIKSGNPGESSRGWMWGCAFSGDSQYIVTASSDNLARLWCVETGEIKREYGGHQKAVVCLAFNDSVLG

The Tmax is the time at which the peak concentration occurs. What is called half-life is how long it takes for the measured level to halve. Higher therefore signals slow loss. For `CN1CCN(C(=O)c2ccc(-c3nn4c(-c5ccc(C#N)cc5)cnc4s3)cc2)CC1`, the inhibition entry in the data set on MDA-MB-231 was “Dose-Dependent Effect”. For the same compound, the inhibition result on mTORC1 (Homo sapiens) is “inactive”. Moreover, the result in the data set with A549 [1] and with MV4-11 was Active. In the data set on A549 [2], the Activity is on record as 9%. The time to peak (Tmax) in data set [3] came out at 4.8 min. The same compound gave a half-life in data set [4] of 3.4 h. Also, the inhibition entry in data set [5] and in data set [6] was “Active” each time.

Values taken from ChEMBL document CHEMBL5223168, “Using Imidazo[2,1-b][1,3,4]thiadiazol Skeleton to Design and Synthesize Novel MNK Inhibitors” (ACS Med Chem Lett, 2023).
